Data reported in ChEMBL document CHEMBL4368901 (J Med Chem, 2019).

Assays:
A549 [1] = assay: Antiproliferative activity against human A549 cells after 5 days by EZMTT reagent-based assay relative to control; format: functional
[2] = Inhibition of GDH (unknown origin) using NADP+ and glutamate as substrate preincubated for 0.5 hrs followed by substrate addition and measured after 1 hr by EZMTT reagent-based UV-Vis absorbance assay; set-up: species or system Homo sapiens
A549 [3] = assay: Antiproliferative activity against human A549 cells after 5 days by EZMTT reagent-based assay; format: functional, cell-based; conditions: A549, 120 h
[4] = biological target: T1, Glutaminase kidney isoform, mitochondrial (Homo sapiens, UniProt O94925); assay: Inhibition of human KGA preincubated for 15 to 30 mins followed by substrate addition and measured after 3 to 4 hrs by GDH-EZMTT reagent-based GDH coupled assay
T1 sequence (O94925 whole entry): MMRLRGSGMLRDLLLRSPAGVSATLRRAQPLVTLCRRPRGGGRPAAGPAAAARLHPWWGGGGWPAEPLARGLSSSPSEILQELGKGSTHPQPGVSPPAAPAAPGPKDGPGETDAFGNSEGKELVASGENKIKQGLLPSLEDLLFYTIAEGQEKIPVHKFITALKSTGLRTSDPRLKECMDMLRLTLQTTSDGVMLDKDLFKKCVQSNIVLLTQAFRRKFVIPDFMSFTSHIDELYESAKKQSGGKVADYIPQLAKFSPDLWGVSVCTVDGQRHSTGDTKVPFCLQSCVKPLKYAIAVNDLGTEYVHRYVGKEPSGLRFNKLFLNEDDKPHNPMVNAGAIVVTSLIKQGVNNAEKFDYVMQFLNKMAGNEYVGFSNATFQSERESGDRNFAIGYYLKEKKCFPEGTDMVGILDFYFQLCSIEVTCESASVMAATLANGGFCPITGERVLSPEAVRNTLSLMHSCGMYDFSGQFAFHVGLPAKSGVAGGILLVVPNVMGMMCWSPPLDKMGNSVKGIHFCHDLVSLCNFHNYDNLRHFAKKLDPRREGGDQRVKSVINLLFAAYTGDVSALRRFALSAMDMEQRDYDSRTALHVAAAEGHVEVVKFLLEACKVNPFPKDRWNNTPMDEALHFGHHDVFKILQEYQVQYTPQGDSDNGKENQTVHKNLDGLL

CAKI-1 [5] = assay: Antiproliferative activity against human Caki1 cells after 5 days by EZMTT reagent-based assay; format: functional, cell-based; conditions: CAKI-1, 120 h
H22 [6] = assay: Antiproliferative activity against mouse H22 cells after 5 days by EZMTT reagent-based assay relative to control; format: functional
CAKI-1 [7] = assay: Antiproliferative activity against human Caki1 cells after 5 days by EZMTT reagent-based assay relative to control; format: functional
H22 [8] = assay: Antiproliferative activity against mouse H22 cells after 5 days by EZMTT reagent-based assay; format: functional, cell-based; conditions: H22, 120 h
HCT-116 [9] = assay: Antiproliferative activity against human HCT116 cells after 5 days by EZMTT reagent-based assay relative to control; format: functional
HCT-116 [10] = assay: Antiproliferative activity against human HCT116 cells after 5 days by EZMTT reagent-based assay; format: functional, cell-based; conditions: HCT-116, 120 h
[11] = Drug uptake in human Caki1 cells after 24 hrs using gold nanoparticles by microspectrometric based Raman spectra assay; format: ADME, cell-based; conditions: caki-1, 24 h
Method in brief: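 Compound was premixed 1:1 with nanogold particles, at up to 2 µM. Glutamine-dependent Caki-1 cells were treated for 3, 9, 16 and 24 h, then SERS spectra were collected. Signal at 1352 cm^-1 served as the compound marker for cellular concentration.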

[12] = Drug uptake in human Caki1 cells up to 2 uM after 24 hrs without gold nanoparticles by microspectrometric analysis based Raman spectra assay; format: ADME, cell-based; conditions: caki-1, 24 h
[13] = Solubility of compound; format: physicochemical
[14] = Metabolic stability in mouse liver microsomes at 50 uM after 4 hrs in presence of NADPH by HPLC analysis; format: ADME, Microsome; conditions: read-out: Stability
Method in brief: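 Compound was incubated with mouse liver microsomes for 4 h, with coumarin as the control. The remaining level was quantified by HPLC using UV absorbance at 254 nm.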

| SMILES | Imax (A549 [1]) [%] | IC50 [2] [µM] | IC50 (A549 [3]) [µM] | IC50 [4] [µM] | other results |
| --- | --- | --- | --- | --- | --- |
| Nc1nnc(CCCCc2nnc(NC(=O)Cc3ccccc3)s2)s1 | 0 | > 13 | > 13 | > 13 | – |
| O=c1c2ccccc2[se]n1CCCCCCn1[se]c2ccccc2c1=O | – | – | – | – | IC50 (CAKI-1 [5]): 1.29 µM; Imax (H22 [6]): 100%; Imax (CAKI-1 [7]): 100%; IC50 (H22 [8]): 0.84 µM; Imax (HCT-116 [9]): 100%; IC50 (HCT-116 [10]): 2.17 µM |
| Cn1cc(CC(=O)Nc2nnc(CCSCCc3nnc(NC(=O)Cc4cn(C)c5ccccc45)s3)s2)c2ccccc21 | 80 | > 13 | 2.9 | – | Drug uptake [11]: Dose-dependent effect; IC50 (CAKI-1 [5]): 3.92 µM; Imax (H22 [6]): 42%; Drug uptake [12]: Not Active; Imax (CAKI-1 [7]): 85%; IC50 (H22 [8]): > 10 µM; Imax (HCT-116 [9]): 93%; IC50 (HCT-116 [10]): 2.2 µM |
| c1ccc(CNc2nnc(CCSCCc3nnc(NCc4ccccc4)[se]3)[se]2)cc1 | 0 | > 13 | > 13 | > 13 | – |
| O=C(Cc1ccccc1)Nc1nnc(CCCCc2nnc(NC(=O)Cc3ccccc3)s2)s1 | 0 | > 13 | > 13 | – | solubility [13]: Insoluble |
| O=C(Cc1ccccc1)Nc1nnc(CCSCCc2nnc(NC(=O)Cc3ccccc3)s2)s1 | 72 | > 13 | 0.42 | – | IC50 (CAKI-1 [5]): 1.16 µM; Imax (H22 [6]): 29%; Imax (CAKI-1 [7]): 73%; Imax (HCT-116 [9]): 69%; IC50 (HCT-116 [10]): 0.54 µM |
| Nc1nnc(CCSCCc2nnc(NC(=O)C34CC5CC(CC(C5)C3)C4)[se]2)[se]1 | 0 | > 13 | > 13 | 8 | – |
| Cn1ccc(CC(=O)Nc2nnc(CCSCCc3nnc(N)[se]3)[se]2)c1 | – | > 13 | > 13 | 2.1 | – |
| c1ccc(CCNc2nnc(CCSCCc3nnc(NCCc4ccccc4)[se]3)[se]2)cc1 | 0 | > 13 | > 13 | > 13 | – |
| Cn1ccc(CC(=O)Nc2nnc(CCSCCc3nnc(NC(=O)Cc4ccn(C)c4)s3)s2)c1 | 80 | > 13 | 2.2 | – | – |
| O=c1ccc2ccccc2o1 [COUMARIN] | – | – | – | – | remaining at 4 h, 50 µM [14]: 14% |
| O=C(Nc1nnc(CCSCCc2nnc(NC(=O)C34CC5CC(CC(C5)C3)C4)[se]2)[se]1)C12CC3CC(CC(C3)C1)C2 | 0 | > 13 | > 13 | 1.7 | – |
